Source: ChEMBL document CHEMBL3091291, “Synthesis and pharmacological characterization of benzenesulfonamides as dual species inhibitors of human and murine mPGES-1” (Bioorg Med Chem, 2013)
Active and inactive are the calls of the source. The calls are words filed in the database; no cut-off is given here.

Legend:
[1] = molecular target: T1, Prostaglandin G/H synthase 2 (Homo sapiens) (UniProt P35354); assay: Inhibition of LPS-stimulated COX2 in human whole blood assessed as reduction in PGE2 production by measuring remaining activity at 100 uM preincubated for 15 mins followed by LPS addition measured after 24 hrs by LC-MS/MS analysis
T1 sequence (whole entry): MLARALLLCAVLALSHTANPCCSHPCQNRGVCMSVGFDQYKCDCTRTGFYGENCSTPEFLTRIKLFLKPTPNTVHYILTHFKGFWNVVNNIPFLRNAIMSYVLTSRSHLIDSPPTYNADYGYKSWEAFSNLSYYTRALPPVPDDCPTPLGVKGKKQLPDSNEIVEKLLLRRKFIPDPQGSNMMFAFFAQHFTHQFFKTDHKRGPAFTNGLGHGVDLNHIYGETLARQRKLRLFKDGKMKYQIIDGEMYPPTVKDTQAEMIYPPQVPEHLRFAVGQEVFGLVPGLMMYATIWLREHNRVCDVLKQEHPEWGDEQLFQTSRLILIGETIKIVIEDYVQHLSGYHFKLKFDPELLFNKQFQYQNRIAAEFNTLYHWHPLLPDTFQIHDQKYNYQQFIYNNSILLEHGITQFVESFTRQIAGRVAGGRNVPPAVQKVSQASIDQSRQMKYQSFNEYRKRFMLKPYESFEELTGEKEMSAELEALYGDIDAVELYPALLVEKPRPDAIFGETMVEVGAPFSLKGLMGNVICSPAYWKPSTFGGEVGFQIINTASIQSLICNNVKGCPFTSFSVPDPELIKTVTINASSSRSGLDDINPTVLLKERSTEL
In short: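 Heparinized human whole blood (500 µL) mixed with compound in DMSO, with acetylsalicylic acid added to block COX-1, held 15 min at 37 °C, then stimulated with LPS in autologous plasma to induce COX-2/mPGES-1. After 24 h at 37 °C, samples chilled 5 min on ice; plasma collected, prostaglandins extracted and measured by LC–MS/MS. Remaining activity given relative to vehicle control.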

[2] = molecular target: T2, Prostaglandin E synthase (Mus musculus) (UniProt Q9JM51); assay: Inhibition of mPGES-1 in Swiss mouse NIH/3T3 cells using PGH2 as substrate assessed as inhibition of IL-1beta/TNFalpha-stimulated PGE2 production at 5 uM preincubated for 30 mins followed by substrate addition measured after 1 min by LC-MS/MS analysis; format: cell-based
T2 sequence (whole entry): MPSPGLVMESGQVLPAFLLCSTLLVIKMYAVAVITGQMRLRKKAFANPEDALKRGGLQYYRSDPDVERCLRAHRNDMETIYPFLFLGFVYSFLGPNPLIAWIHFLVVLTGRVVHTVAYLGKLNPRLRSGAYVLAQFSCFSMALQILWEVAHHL
In short: (§1)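 Microsomal fraction from HeLa, NIH-3T3 or RAW 264.7 cells, obtained by sonication and ultracentrifugation, resuspended in 0.1 M KPi pH 7.4 with 2.5 mM reduced GSH. Protein at 0.15 mg/mL (HeLa, NIH) or 0.3 mg/mL (RAW) incubated with compound 30 min on ice. Reaction started with 20 µM PGH₂, stopped after 1 min with FeCl₂/citric acid. PGE₂ quantified by SPE and LC–MS/MS. IC50 from four-parameter logistic fit of increasing concentrations.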

[3] = Cytotoxicity against IL-1beta/TNFalpha-stimulated human HeLa cells assessed as cell viability at 100 uM after 24 hrs by WST-1 assay; format: cell-based; conditions: IL-1beta/TNFalpha-stimulated HeLa cells, read-out: Activity
In short: (§2)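 HeLa cells seeded at 3 × 10³ per well in medium with 10% FCS, grown 24 h at 37 °C, then stimulated with IL-1b (1 ng/mL) + TNFa (5 ng/mL) and treated at the same time with compound (1, 10, 100 µM) or DMSO for 24 h. WST-1 reagent then added for 90–150 min; absorbance read at 450 nm against 620 nm reference.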

HeLa = assay: Cytotoxicity against IL-1beta/TNFalpha-stimulated human HeLa cells assessed as cell viability up to 10 uM after 24 hrs by WST-1 assay; format: cell-based; in short: as §2
Prostaglandin E synthase = molecular target: T3, Prostaglandin E synthase (Homo sapiens, UniProt O14684); assay: Inhibition of mPGES-1 in human HeLa cells using PGH2 as substrate assessed as inhibition of IL-1beta/TNFalpha-stimulated PGE2 production preincubated for 30 mins followed by substrate addition measured after 1 min by LC-MS/MS analysis; format: cell-based; in short: as §1
T3 sequence (O14684 whole entry): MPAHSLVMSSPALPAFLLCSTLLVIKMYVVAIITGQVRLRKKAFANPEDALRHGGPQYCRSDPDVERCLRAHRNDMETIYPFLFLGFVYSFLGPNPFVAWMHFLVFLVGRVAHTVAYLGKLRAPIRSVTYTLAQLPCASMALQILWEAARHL

[4] = molecular target: T4, Prostaglandin E synthase (Homo sapiens) (UniProt O14684); assay: Inhibition of mPGES-1 in human HeLa cells using PGH2 as substrate assessed as inhibition of IL-1beta/TNFalpha-stimulated PGE2 production at 5 uM preincubated for 30 mins followed by substrate addition measured after 1 min by LC-MS/MS analysis; format: cell-based; in short: as §1
T4 sequence (whole entry): T3 sequence (O14684 whole entry)

[5] = molecular target: Prostaglandin G/H synthase 1 (Homo sapiens) (UniProt P23219); assay: Inhibition of COX1 in human whole blood assessed as reduction in TXB2 production by measuring remaining activity at 100 uM after 1 hr by LC-MS/MS analysis
Sequence of Prostaglandin G/H synthase 1 (Homo sapiens) (P23219 whole entry): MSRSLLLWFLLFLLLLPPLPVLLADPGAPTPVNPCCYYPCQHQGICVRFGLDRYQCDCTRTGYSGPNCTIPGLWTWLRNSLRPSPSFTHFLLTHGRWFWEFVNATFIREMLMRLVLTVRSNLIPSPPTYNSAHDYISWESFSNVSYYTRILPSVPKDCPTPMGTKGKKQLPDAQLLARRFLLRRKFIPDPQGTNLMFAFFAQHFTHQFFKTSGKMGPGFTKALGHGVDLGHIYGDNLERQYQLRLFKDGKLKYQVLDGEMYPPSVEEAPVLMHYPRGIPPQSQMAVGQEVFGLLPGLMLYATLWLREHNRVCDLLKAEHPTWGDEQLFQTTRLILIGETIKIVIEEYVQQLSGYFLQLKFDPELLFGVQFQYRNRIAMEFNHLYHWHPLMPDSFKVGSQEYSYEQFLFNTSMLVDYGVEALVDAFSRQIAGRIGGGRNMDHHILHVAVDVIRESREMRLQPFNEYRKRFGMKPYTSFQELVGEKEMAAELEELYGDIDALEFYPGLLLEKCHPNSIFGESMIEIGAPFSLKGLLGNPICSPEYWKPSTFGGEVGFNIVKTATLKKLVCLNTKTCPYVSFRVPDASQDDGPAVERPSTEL

[6] = molecular target: T4, Prostaglandin E synthase (Homo sapiens); assay: Inhibition of mPGES-1 in human HeLa cells using PGH2 as substrate assessed as inhibition of IL-1beta/TNFalpha-stimulated PGE2 production at 1 to 10 uM after 24 hrs by LC-MS/MS analysis; format: cell-based
In short: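 HeLa cells (2 × 10⁴ per well) grown 24 h at 37 °C, then given fresh medium with 1 ng/mL IL-1b + 5 ng/mL TNFa (or PBS for unstimulated control) plus compound (1, 10 or 100 µM) or DMSO for 24 h at 37 °C. Supernatant mixed with H₃PO₄, EDTA and deuterated internal standards; PGE₂ measured by SPE and LC–MS/MS.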

[7] = molecular target: T2, Prostaglandin E synthase (Mus musculus); assay: Inhibition of mPGES-1 in mouse RAW264.7 cells using PGH2 as substrate assessed as inhibition of LPS-stimulated PGE2 production at 5 uM preincubated for 30 mins followed by substrate addition measured after 1 min by LC-MS/MS analysis; format: cell-based; in short: as §1

| Compound | Activity [1] [%] | inhibition [2] [%] | IC50 (Prostaglandin E synthase) [µM] | inhibition [4] [%] | Activity [5] [%] | inhibition [6] | inhibition [7] [%] | viability at 24 h, 100 µM [3] [%] | Activity (HeLa) |
| --- | --- | --- | --- | --- | --- | --- | --- | --- | --- |
| COc1ccc(CN(Cc2ccccc2)S(=O)(=O)c2ccc(C(=O)O)cc2)cc1 | 74.4 | 10.6 | 13.8 | 39.9 | 90 | inactive | 29.8 | 50 | Non-toxic |
| O=C(O)c1ccc(S(=O)(=O)N(Cc2ccccc2)Cc2ccc(Nc3ccccc3)cc2)cc1 | 61.2 | 67.9 | 7.2 | 78.5 | 110 | inactive | – | 50 | Non-toxic |
| COc1ccc(CN(CC2CCCCC2)S(=O)(=O)c2ccc(C(=O)O)cc2)cc1 | 39 | 48.5 | 10.2 | 67.9 | 83.6 | inactive | – | 50 | Non-toxic |

The next lines start with results.

| Activity [1] [%] | inhibition [2] [%] | IC50 (Prostaglandin E synthase) [µM] | inhibition [4] [%] | Activity [5] [%] | inhibition [6] | inhibition [7] [%] | Compound | viability at 24 h, 100 µM [3] [%] | Activity (HeLa) |
| --- | --- | --- | --- | --- | --- | --- | --- | --- | --- |
| 88.7 | 65.1 | 1 | 90 | 92.4 | inactive | 71.4 | O=C(O)c1ccc(S(=O)(=O)N(Cc2ccccc2)Cc2ccc(Oc3ccccc3)cc2)cc1 | 50 | Non-toxic |
| 66.8 | 71.2 | 1.7 | 79.8 | 85.2 | inactive | 74.7 | O=C(O)c1ccc(S(=O)(=O)N(Cc2ccccc2)c2ccc(Oc3ccccc3)cc2)cc1 | 50 | Non-toxic |
